Assay outcomes (PubChem BioAssay)
T cruzi growth-1 = inhibitors of T. cruzi proliferation; T. cruzi beta-gal in NIH3T3, GalScreen luminescence, 90 h; inhibition, % at 8.34 µM; actives 5.9% (n = 77,000); AID 624255;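 active = mean inhibition above about 93%, with at least 55% of replicates each passing it, limit read from the data, passing the limit was not always enough; inconclusive = only one of those two conditions holds; inactive = neither condition holds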
GASC1 inh = KDM4C (human) demethylase inhibition. inhibition, % at 12.5 µM. GST-KDM4C 2-372, H3K9me3 peptide, LANCE TR-FRET. Q9H3R0. actives 0.15% (n = 96,000);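 active = mean replicate inhibition above about 25%, with at least 55% of replicates also reaching it, limit read from the data, passing the limit was not always enough; inconclusive = only one of those two conditions met; inactive = neither condition met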
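Material: GST-tagged GASC-1 (JMJD2C) catalytic fragment, aa 2-372. Input: enzyme final amount 10 nM. Medium: HEPES buffer, pH 7.5, plus ascorbate. Reagent: H3K9me3 peptide substrate, Fe(II), 2-oxoglutarate. Doses: single dose. Times: reaction 30 min RT, detection step 1 h RT. Measured by: LANCE TR-FRET. Evaluation: Fall in 671/618 emission ratio as inhibition.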
Pf Dd2 growth = inhibitors of Plasmodium falciparum Dd2 growth; P. falciparum Dd2 growth, SYBR Green, 72 h; active compounds read low; activity change, % at 10 µM; actives 2.3% (n = 94,000); AID 1159554; in the data active = activity change below about -80%; inconclusive = no clear call, values can overlap the other calls
IDH1 mut inh = inhibitors of human IDH1 R132H. IDH1 R132H reductase, diaphorase/resazurin fluorescence, 60 min. AID 624101. O75874. actives 0.18% (n = 70,000). inhibition, % at 10 µM; in the data active = inhibition above about 34%; inconclusive = no clear call, values can overlap the other calls; inactive = below about 11%;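 note: 0% = DMSO and 100% = no enzyme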
Target sequence (O75874 whole entry R132H): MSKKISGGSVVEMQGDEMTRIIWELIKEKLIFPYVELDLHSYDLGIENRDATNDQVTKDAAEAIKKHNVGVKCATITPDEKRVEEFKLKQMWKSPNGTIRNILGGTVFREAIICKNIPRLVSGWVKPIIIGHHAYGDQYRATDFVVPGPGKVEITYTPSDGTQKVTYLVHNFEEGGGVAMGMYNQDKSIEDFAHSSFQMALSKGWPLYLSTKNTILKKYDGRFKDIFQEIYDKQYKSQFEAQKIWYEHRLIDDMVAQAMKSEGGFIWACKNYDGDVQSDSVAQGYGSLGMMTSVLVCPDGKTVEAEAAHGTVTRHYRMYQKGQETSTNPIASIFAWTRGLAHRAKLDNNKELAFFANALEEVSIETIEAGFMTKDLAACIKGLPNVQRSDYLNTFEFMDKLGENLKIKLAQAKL
T cruzi growth-2 = Trypanosoma cruzi proliferation inhibition; shares compounds with T cruzi growth-1; T. cruzi beta-gal in NIH3T3, GalScreen luminescence, 90 h; inhibition, % at 8.35 µM; actives 72% (n = 5,600);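 active = mean replicate inhibition above about 95% and at least 55% of replicates individually reaching it, limit read from the data; inconclusive = only one of the two criteria is met; inactive = neither criterion is met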
T cruzi growth-3 = Trypanosoma cruzi proliferation inhibition; shares compounds with T cruzi growth-1; T. cruzi beta-gal in NIH3T3, GalScreen luminescence, 90 h; inhibition, % at 2.09 µM; actives 21% (n = 5,600); AID 651740;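 active = mean inhibition above about 95%, with at least 55% of replicates also reaching it, limit read from the data; inconclusive = meets just one of the two conditions; inactive = meets neither condition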;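 note: plate controls were neutral control median for no effect and positive control median for full effect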
3T3 cytotox = kills mouse NIH/3T3 fibroblasts; shares compounds with T cruzi growth-1; NIH/3T3 viability, CellTiter-Glo ATP luminescence, 90 h; cytotoxicity (signal decrease), % at 8.35 µM; actives 14% (n = 5,600);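 active = mean signal decrease across replicates above about 35% based on untreated-well scatter, with enough replicates individually passing, limit read from the data; inconclusive = no rule stated though some were filed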;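 note: 0% = median of neutral control wells and 100% = median of positive control wells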
3T3 cytotox 2 = kills mouse NIH/3T3 fibroblasts; inhibition, % at 24.9 µM; NIH/3T3 viability, CellTiter-Glo ATP luminescence, 90 h; actives 56% (n = 5,600); shares compounds with T cruzi growth-1; AID 651744;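 active = mean loss of cell viability signal at or above a set limit, and enough replicates individually reaching it; inconclusive = meets only the mean limit or only the replicate share; inactive = meets neither condition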;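 note: 0% = median of neutral control wells and 100% = median of positive control wells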
Starred values were filed as active, the others as inactive; ? = inconclusive; . = not tested or not shown. A selection: hits, their analogues and other compounds. The true share with any hit is near 5.8%.

SMILES	T cruzi growth-1	GASC1 inh	Pf Dd2 growth	IDH1 mut inh	T cruzi growth-2	T cruzi growth-3	3T3 cytotox	3T3 cytotox 2
Cc1noc(C)c1S(=O)(=O)N(C)C[C@@H]1OCCCC[C@@H](C)Oc2ccc(NC(=O)Nc3cccc4ccccc34)cc2C(=O)N([C@H](C)CO)C[C@H]1C	109.1*	-8.7	-82.2*	1.4	109.7*	100.2*	-7.0	?
C[C@@H]1CN([C@@H](C)CO)C(=O)Cc2cc(NC(=O)Nc3ccc(C(F)(F)F)cc3)ccc2O[C@H]1CN(C)C(=O)Nc1ccc(C(F)(F)F)cc1	46.7	-1.9	-73.1	2.5	.	.	.	.
C[C@H]1CN([C@@H](C)CO)S(=O)(=O)c2ccc(C3=CCCCC3)cc2O[C@H]1CN(C)C(=O)Cc1ccncc1	98.2*	2.1	-77.2	.	99.0*	68.0	37.1*	35.7*
C[C@H](CO)N1C[C@H](C)[C@@H](CN(C)C)Oc2cc(C#CCC3CCCC3)ccc2S1(=O)=O	?	-1.1	-30.9	-2.6	107.3*	86.0	31.0	103.3*
O=C(C1CC1)N1CCCCN2[C@H](CO)[C@H](c3ccc(-c4cccc(F)c4)cc3)[C@@H]2C1	?	0.3	13.3	.	104.8*	33.3	25.3	?
CCCC#Cc1ccc([C@@H]2[C@@H](CO)N(C(=O)C3CCCC3)[C@H]2C#N)cc1	99.8*	0.1	-31.5	.	97.4*	98.4*	-0.6	4.5
C[C@@H]1CN([C@@H](C)CO)S(=O)(=O)c2ccc(/C=C/c3ccccc3)cc2O[C@H]1CN(C)C(=O)c1ccncc1	101.2*	-4.7	-32.9	-2.7	103.1*	65.5	38.4*	69.7*
COc1ccc(S(=O)(=O)N2CCCCN3[C@H](CO)[C@@H](c4ccc(C#CC(C)C)cc4)[C@@H]3C2)cc1	95.9*	-0.1	-16.7	.	101.2*	74.7	20.7	19.8
O=C(C1CCCCC1)N1C[C@H]2[C@@H](c3ccccc31)[C@H](CO)N2Cc1ccccc1Cl	47.5	5.7	-16.1	.	.	.	.	.
O=C(c1ccc(F)cc1)N1CC[C@H]2[C@H](CO)Nc3ccc(-c4ccccc4F)cc3[C@H]21	54.7	-0.1	-29.7	.	.	.	.	.
CC(=O)NC[C@@H]1[C@@H](c2ccccc2)[C@H](CO)N1C(=O)Cc1ccncc1	38.7	1.2	-4.5	.	.	.	.	.
CO[C@@H]1CN(C)C(=O)c2cc(NC(=O)c3nc4ccccc4s3)ccc2OC[C@H](C)N(Cc2ccncc2)C[C@@H]1C	99.0*	0.0	.	0.1	89.9	44.0	-15.4	61.1*
COc1cccc(S(=O)(=O)N(C)C[C@H]2Oc3ncc(C#CC(C)C)cc3C(=O)N([C@@H](C)CO)C[C@@H]2C)c1	114.1*	0.4	-64.0	-4.6	83.2	52.8	-13.4	3.1
COc1ccc(NC(=O)CSc2nc(C34CC5CC(CC(C5)C3)C4)ccc2C#N)cc1	.	.	.	0.1	.	.	.	.
CCC(=O)N(C)C[C@H]1Oc2cc(C#CCC3CCCC3)ccc2S(=O)(=O)N([C@H](C)CO)C[C@@H]1C	75.4	-1.1	-35.5	-0.2	.	.	.	.
C[C@H]1CN([C@@H](C)CO)C(=O)c2cc(N(C)C)ccc2O[C@H]1CN(C)CC1CCCCC1	3.5	9.2	14.9	-1.5	.	.	.	.
COc1ccc(-c2ccc([C@@H]3[C@@H](CO)N4CCCCN(C(=O)c5ccc(F)cc5)C[C@@H]34)cc2)cc1	67.0	0.9	21.7	.	.	.	.	.
CO[C@H](CN(C)C(=O)C1CCOCC1)[C@@H](C)CN([C@@H](C)CO)S(=O)(=O)c1ccccc1	21.2	-1.1	24.4	-0.1	.	.	.	.
COc1cccc(C(=O)Nc2ccc3c(c2)C(=O)N(C)[C@H]2CC[C@H](CC(=O)Nc4ccc5c(c4)CCCC5)O[C@@H]2CO3)c1	73.1	-0.4	-7.8	.	.	.	.	.
CC(C)C#Cc1ccc([C@@H]2[C@H](CO)N3CCCCN(C(=O)Nc4ccccc4)C[C@@H]23)cc1	81.7	0.2	-28.0	.	.	.	.	.
C[C@H](CO)N1C[C@H](C)[C@H](CN(C)CC2CC2)Oc2c(NC(=O)CCCCCC(=O)Nc3ccccc3N)cccc2C1=O	.	0.2	-43.6	-0.4	.	.	.	.
CN(C)c1ccc2c(c1)[C@@H]1C[C@@H](CC(=O)N3CCc4ccccc4C3)O[C@@H](CO)[C@@H]1O2	135.2*	9.8	-86.1*	-0.7	25.5	21.8	-3.4	11.1
COc1ccccc1-c1ccc2c(c1)O[C@@H](CN(C)C(=O)c1ccncc1)[C@@H](C)CN([C@@H](C)CO)S2(=O)=O	108.1*	-0.9	-9.5	3.7	96.1*	88.1	10.3	24.9*
CO[C@@H]1CN(C)C(=O)c2ccc(NS(=O)(=O)c3ccccc3Cl)cc2OC[C@@H](C)NC[C@@H]1C	10.9	0.8	5.9	0.3	.	.	.	.
CNC[C@H]1OCCCC[C@@H](C)Oc2ccc(N(C)C)cc2C(=O)N([C@H](C)CO)C[C@H]1C	31.6	-4.7	1.3	3.4	.	.	.	.
SMILES	T cruzi growth-1	GASC1 inh	Pf Dd2 growth	IDH1 mut inh	T cruzi growth-2	T cruzi growth-3	3T3 cytotox	3T3 cytotox 2
Cc1ccccc1-c1ccc([C@H]2[C@@H](CO)N3CCCCN(C(=O)c4cccnc4)C[C@@H]23)cc1	102.5*	0.0	47.9	.	99.5*	102.4*	37.7*	48.7*
COc1ccc(NC(=O)Nc2cccc3c2O[C@H](CN(C)C(=O)Nc2ccccc2)[C@@H](C)CN([C@H](C)CO)C3=O)cc1	-15.4	0.1	-3.9	0.2	.	.	.	.
CS(=O)(=O)N1CCCCN2[C@H](CO)[C@@H](c3ccc(C#Cc4ccccn4)cc3)[C@H]2C1	?	1.8	8.7	.	91.4	8.6	-6.3	1.6
CCCc1cn([C@H]2C[C@@H]3O[C@@H](CO)CC[C@@H]3O[C@@H]2CCc2ccc(C#CCc3ccccc3)cc2)nn1	.	.	-74.4	.	.	.	.	.
OC[C@H]1[C@H](c2ccc(C#Cc3ccccc3F)cc2)[C@@H]2CN(Cc3cncnc3)CCCCN12	113.5*	1.2	-52.0	.	99.1*	62.2	?	105.5*
C/C=C/c1ccc2c(c1)O[C@H](CN(C)C(=O)Nc1cc(F)ccc1F)[C@@H](C)CN([C@@H](C)CO)S2(=O)=O	100.3*	-0.2	-45.5	-2.6	101.1*	32.8	0.5	25.0
OC[C@H]1[C@@H](c2ccc(-c3ccc(F)cc3)cc2)[C@@H]2CN(Cc3cccnc3)CCCCN12	99.2*	-1.1	-58.9	.	99.3*	33.8	29.5	104.8*
C[C@H]1CN([C@@H](C)CO)S(=O)(=O)c2ccc(-c3ccncc3)cc2O[C@H]1CN(C)Cc1ccccn1	103.4*	0.8	-11.9	.	96.7*	86.0	-0.4	28.4*
